Experimental data published in ChEMBL document CHEMBL1148612, “Rapid synthesis of triazole-modified resveratrol analogues via click chemistry” (J Med Chem, 2006).

Experiments:
[1] = system: MDA-MB-231; experiment: Cytotoxicity against breast cancer MDA-MB-231 cell line by MTT assay; assay type: functional, cell-based; details: Homo sapiens
Summary of the method: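 MDA-MB-231 cells were screened by MTT in an automated format across decreasing compound concentrations. Viability was expressed as % of untreated control, with 70% of control as the arbitrary cutoff for reduced viability at 10 µM. IC50 values are approximate and were assigned to concentration ranges.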

[2] = system: MDA-MB-231; experiment: Cytotoxicity against breast cancer MDA-MB-231 cell line by MTT assay at 100 uM; assay type: functional, Homo sapiens
Summary of the method: (§1)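 Cells were exposed to compound at 100 µM for 48 h. Values are % viability relative to untreated control cells, given as mean ± SEM of four determinations.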

[3] = system: RBL-2H3; experiment: Cytotoxicity against basophilic leukemia RBL 2H3 cell line by MTT assay at 100 uM; assay type: functional, Rattus norvegicus; summary of the method: as §1
[4] = system: FG2; experiment: Cytotoxicity against human pancreatic carcinoma FG2 cell line by MTT assay at 100 uM; assay type: functional; summary of the method: as §1
[5] = system: SH-SY5Y; experiment: Cytotoxicity against neuroblastoma SHSY5Y cell line by MTT assay at 100 uM; assay type: functional, Homo sapiens; summary of the method: as §1

Compound	IC50 [1] [µM]	further results
COc1cc(OC)cc(-n2cc(-c3ccc(O)c(OC)c3)nn2)c1	10	
COc1cc(-n2cc(-c3ccc(N)cc3)nn2)cc(OC)c1OC	> 10	
COc1ccc(-n2cc(-c3ccc(O)c(OC)c3)nn2)cc1	> 10	
Nc1ccc(-c2cn(-c3c(O)c(F)cc(F)c3F)nn2)cc1	> 10	
COc1ccc(-c2cn(-c3cc(OC)c(OC)c(OC)c3)nn2)cc1	> 10	
Oc1cc(O)cc(-c2cn(-c3ccc(Oc4ccccc4)cc3)nn2)c1	> 10	
Oc1ccc(-n2cc(-c3cc(O)cc(O)c3)nn2)cc1		Activity [2]: 95.5%; Activity [3]: 114%; Activity [4]: 91.9%; Activity [5]: 86.6%
COc1ccc(-c2cn(-c3ccc(OC(F)(F)F)cc3)nn2)cc1	1	
COc1cc(-c2cn(-c3ccc(Oc4ccccc4)cc3)nn2)cc(OC)c1OC	10	
COc1ccc(-c2cn(-c3ccc(OC)c(OC)c3)nn2)cc1	> 10	
COc1ccc(-c2cn(-c3ccc(OC(F)(F)F)cc3)nn2)cc1OC	> 1	
COc1ccc(-c2cn(-c3ccc(OC)c(OC)c3)nn2)cc1O	> 0.1	
COc1ccc(-c2cn(-c3cc(O)cc(O)c3)nn2)cc1		Activity [2]: 72.2%; Activity [3]: 99.6%; Activity [4]: 83.7%; Activity [5]: 62.2%
COc1ccc(-n2cc(-c3cc(OC)c(OC)c(OC)c3)nn2)cc1	> 10	
COc1cc(-c2cn(-c3cc(OC)c(OC)c(OC)c3)nn2)ccc1O	> 10	
Nc1ccc(-c2cn(-c3ccc4c(c3)OCO4)nn2)cc1	> 10	
COc1ccc(-n2cc(-c3cc(O)cc(O)c3)nn2)cc1O	> 10	
COc1ccc(-c2cn(-c3ccc(Oc4ccccc4)cc3)nn2)cc1	> 0.1	
COc1cc(-c2cn(-c3ccc4c(c3)OCO4)nn2)ccc1O	> 10	
COc1cc(OC)cc(-c2cn(-c3c(O)c(F)cc(F)c3F)nn2)c1	> 10	
Oc1cc(O)cc(-c2cn(-c3ccc4c(c3)OCO4)nn2)c1	> 1	
COc1ccc(-c2cn(-c3ccc(OC)cc3)nn2)cc1	> 0.1	
COc1cc(OC)cc(-n2cc(-c3ccc(OC)c(OC)c3)nn2)c1	> 1	
COc1ccc(-n2cc(-c3ccc(N)cc3)nn2)cc1OC	> 10	
COc1ccc(-c2cn(-c3cc(OC)cc(OC)c3)nn2)cc1		Activity [2]: 99.3%; Activity [3]: 113%; Activity [4]: 100.8%; Activity [5]: 85.9%
COc1cc(OC)cc(-n2cc(-c3cc(OC)c(OC)c(OC)c3)nn2)c1	> 1	

Compound	IC50 [1] [µM]	further results
COc1cc(OC)cc(-c2cn(-c3ccc(OC(F)(F)F)cc3)nn2)c1	> 1	
COc1cc(-c2cn(-c3cc(OC)c(OC)c(OC)c3)nn2)cc(OC)c1OC	> 10	
Oc1cc(O)cc(-c2cn(-c3ccc(OC(F)(F)F)cc3)nn2)c1	> 10	
COc1cc(-c2cn(-c3c(O)c(F)cc(F)c3F)nn2)ccc1O	10	
COc1ccc(-c2cn(-c3ccc(Oc4ccccc4)cc3)nn2)cc1O	> 10	
COc1ccc(-c2cn(-c3ccc4c(c3)OCO4)nn2)cc1	1	
Oc1ccc(-c2cn(-c3cc(O)cc(O)c3)nn2)cc1		Activity [2]: 97%; Activity [3]: 110%; Activity [4]: 93.7%; Activity [5]: 93.4%
COc1ccc(-n2cc(-c3cc(O)cc(O)c3)nn2)c(OC)c1	10	
COc1ccc(-n2cc(-c3ccc(O)c(OC)c3)nn2)cc1O	> 10	
COc1ccc(-c2cn(-c3ccc(OC)cc3OC)nn2)cc1	> 10	
COc1ccc(-c2cn(-c3ccc(OC(F)(F)F)cc3)nn2)cc1O	> 10	
COc1cc(OC)cc(-n2cc(-c3cc(O)cc(O)c3)nn2)c1	> 10	
COc1ccc(-n2cc(-c3cc(O)cc(O)c3)nn2)cc1OC	> 10	
COc1cc(OC)cc(-c2cn(-c3cc(OC)c(OC)c(OC)c3)nn2)c1	> 10	
COc1ccc(-n2cc(-c3ccc(N)cc3)nn2)cc1O	> 10	
COc1ccc(-n2cc(-c3cc(OC)c(OC)c(OC)c3)nn2)cc1O	10	
COc1ccc(-n2cc(-c3ccc(OC)c(O)c3)nn2)cc1	> 10	
COc1ccc(-c2cn(-c3ccc4c(c3)OCO4)nn2)cc1O	> 10	
COc1cc(OC)cc(-c2cn(-c3ccc4c(c3)OCO4)nn2)c1	> 10	
Nc1ccc(-c2cn(-c3ccc(Oc4ccccc4)cc3)nn2)cc1	> 10	
COc1ccc(-n2cc(-c3cc(O)cc(O)c3)nn2)cc1	> 10	
COc1ccc(-n2cc(-c3ccc(N)cc3)nn2)c(OC)c1	> 10	
COc1ccc(-n2cc(-c3ccc(OC)c(OC)c3)nn2)cc1	> 0.1	
COc1cc(OC)cc(-c2cn(-c3cc(OC)cc(OC)c3)nn2)c1	> 10	
COc1ccc(-c2cn(-c3ccc(Oc4ccccc4)cc3)nn2)cc1OC	10	
COc1ccc(-c2cn(-c3ccc4c(c3)OCO4)nn2)cc1OC	10	

Compound	IC50 [1] [µM]	further results
COc1cc(OC)cc(-c2cn(-c3ccc(OC)c(O)c3)nn2)c1	> 10	
Nc1ccc(-c2cn(-c3ccc(OC(F)(F)F)cc3)nn2)cc1	> 0.01	
COc1cc(-n2cc(-c3cc(O)cc(O)c3)nn2)cc(OC)c1OC	> 10	
COc1cc(OC)cc(-c2cn(-c3ccc(OC)cc3OC)nn2)c1	> 10	
COc1cc(OC)cc(-n2cc(-c3ccc(N)cc3)nn2)c1	> 10	
COc1ccc(-c2cn(-c3c(O)c(F)cc(F)c3F)nn2)cc1O	> 10	
COc1ccc(-n2cc(-c3ccc(OC)c(O)c3)nn2)c(OC)c1	> 10	
COc1cc(OC)cc(-c2cn(-c3ccc(Oc4ccccc4)cc3)nn2)c1	> 10	
COc1ccc(-c2cn(-c3ccc(OC)c(O)c3)nn2)cc1O	> 10	
COc1cc(OC)cc(-n2cc(-c3ccc(OC)c(O)c3)nn2)c1	> 10	
COc1ccc(-n2cc(-c3cc(OC)c(OC)c(OC)c3)nn2)c(OC)c1	> 10	
COc1ccc(-n2cc(-c3ccc(N)cc3)nn2)cc1	> 0.1	
COc1cc(-c2cn(-c3ccc(OC(F)(F)F)cc3)nn2)cc(OC)c1OC	> 10	
COc1ccc(-n2cc(-c3cc(OC)cc(OC)c3)nn2)cc1		Activity [2]: 93.2%; Activity [3]: 116%; Activity [4]: 88.2%; Activity [5]: 78.6%
COc1ccc(-c2cn(-c3c(O)c(F)cc(F)c3F)nn2)cc1	> 1	
COc1ccc(-c2cn(-c3cc(OC)c(OC)c(OC)c3)nn2)cc1O	> 10	
COc1cc(-c2cn(-c3ccc4c(c3)OCO4)nn2)cc(OC)c1OC	10	
COc1cc(OC)cc(-c2cn(-c3ccc(OC)c(OC)c3)nn2)c1	10	
COc1cc(-c2cn(-c3ccc(OC(F)(F)F)cc3)nn2)ccc1O	10	
COc1ccc(-c2cn(-c3ccc(OC)c(O)c3)nn2)cc1	> 0.1	
COc1ccc(-n2cc(-c3ccc(OC)c(OC)c3)nn2)cc1O	> 1	
COc1ccc(-c2cn(-c3ccc(N)cc3)nn2)cc1O	> 10	
COc1ccc(-c2cn(-c3ccc(N)cc3)nn2)cc1	> 0.1	
Oc1ccc(/C=C/c2cc(O)cc(O)c2)cc1 [RESVERATROL]		Activity [2]: 67.9%; Activity [3]: 52.1%; Activity [4]: 42.2%; Activity [5]: 33.5%
